Measured values published in ChEMBL document CHEMBL2150944, “Antimalarial activity of pyrroloiminoquinones from the Australian marine sponge Zyzzya sp” (J Med Chem, 2012).
Structures can show the parent of a compound that is named as a salt. Active and inactive are the calls of the source. The rule behind the calls is not given here.

What was measured:
[1] = tested on: Plasmodium berghei; assay: Antimalarial activity against chloroquine-sensitive Plasmodium berghei ANKA infected in ip dosed Swiss albino mouse assessed as suppression of parasitemia measured on day 4 post infection by Giemsa staining; format: functional; details: 96 h
[2] = tested on: Plasmodium berghei; assay: Antimalarial activity against chloroquine-sensitive Plasmodium berghei ANKA infected in Swiss albino mouse assessed as suppression of parasitemia at 8 mg/kg/day, ip measured on day 4 post infection by Giemsa staining relative to control; format: functional; details: route intraperitoneal
[3] = tested on: HCT-116; assay: Cytotoxicity against human HCT116 cells; format: functional, cell-based
[4] = target: DNA topoisomerase 2-alpha (Homo sapiens) (UniProt P11388); assay: Inhibition of topoisomerase 2 by decatenation assay
Sequence of DNA topoisomerase 2-alpha (Homo sapiens) (P11388 whole entry): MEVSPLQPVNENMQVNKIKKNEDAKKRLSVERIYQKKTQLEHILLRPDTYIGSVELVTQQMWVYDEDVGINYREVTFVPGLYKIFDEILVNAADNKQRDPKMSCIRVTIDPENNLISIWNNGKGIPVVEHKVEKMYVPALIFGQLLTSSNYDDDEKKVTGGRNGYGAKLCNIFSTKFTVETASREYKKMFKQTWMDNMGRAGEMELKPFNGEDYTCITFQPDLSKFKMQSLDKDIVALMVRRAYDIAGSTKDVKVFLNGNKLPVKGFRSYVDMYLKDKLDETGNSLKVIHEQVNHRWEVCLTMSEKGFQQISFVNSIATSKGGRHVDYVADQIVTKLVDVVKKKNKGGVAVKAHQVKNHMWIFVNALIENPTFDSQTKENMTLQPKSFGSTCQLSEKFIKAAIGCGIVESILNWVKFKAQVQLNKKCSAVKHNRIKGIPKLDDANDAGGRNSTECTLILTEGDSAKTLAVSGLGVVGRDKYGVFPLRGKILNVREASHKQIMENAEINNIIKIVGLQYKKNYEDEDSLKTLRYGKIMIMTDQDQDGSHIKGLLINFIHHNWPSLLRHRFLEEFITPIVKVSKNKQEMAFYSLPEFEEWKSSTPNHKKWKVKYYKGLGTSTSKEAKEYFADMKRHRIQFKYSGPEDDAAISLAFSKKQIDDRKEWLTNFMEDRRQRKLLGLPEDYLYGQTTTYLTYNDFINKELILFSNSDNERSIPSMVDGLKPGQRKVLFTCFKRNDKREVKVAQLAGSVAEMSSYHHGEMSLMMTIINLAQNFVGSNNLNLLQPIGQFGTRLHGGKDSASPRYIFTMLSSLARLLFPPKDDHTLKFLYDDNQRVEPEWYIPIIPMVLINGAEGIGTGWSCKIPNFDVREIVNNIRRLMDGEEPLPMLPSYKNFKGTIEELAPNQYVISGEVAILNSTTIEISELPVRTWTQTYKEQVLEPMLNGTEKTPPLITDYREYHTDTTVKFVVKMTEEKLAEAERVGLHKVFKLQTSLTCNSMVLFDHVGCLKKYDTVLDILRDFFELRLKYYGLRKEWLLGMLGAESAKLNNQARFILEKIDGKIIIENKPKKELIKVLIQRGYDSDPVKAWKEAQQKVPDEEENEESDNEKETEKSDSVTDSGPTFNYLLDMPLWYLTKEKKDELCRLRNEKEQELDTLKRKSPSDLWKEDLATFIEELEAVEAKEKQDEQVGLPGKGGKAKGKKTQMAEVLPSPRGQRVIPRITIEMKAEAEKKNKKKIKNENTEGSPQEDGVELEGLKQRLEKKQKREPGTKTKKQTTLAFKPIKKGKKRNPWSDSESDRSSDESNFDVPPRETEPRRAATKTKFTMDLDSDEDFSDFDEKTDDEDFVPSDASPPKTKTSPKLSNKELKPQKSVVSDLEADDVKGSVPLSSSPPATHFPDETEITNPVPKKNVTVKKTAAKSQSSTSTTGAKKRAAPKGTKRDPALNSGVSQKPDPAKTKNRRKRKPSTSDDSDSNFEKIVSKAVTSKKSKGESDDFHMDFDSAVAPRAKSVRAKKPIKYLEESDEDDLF

[5] = tested on: XRS6; assay: Cytotoxicity against Chinese hamster Xrs-6 cells; format: cell-based; details: Cricetulus griseus
[6] = tested on: Plasmodium falciparum; assay: Antimalarial activity against chloroquine-sensitive Plasmodium falciparum 3D7 assessed as growth inhibition after 72 hrs by DAPI staining; format: functional, organism-based; details: 3D7, 72 h
How it was run: (§1)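 P. falciparum 3D7 or Dd2 at 2% or 3% parasitemia, 0.3% hematocrit, exposed 72 h at 37 °C, 5% CO2. Staining with DAPI plus saponin and Triton X-100, 5 h at room temperature in the dark, then confocal imaging and automated counting of parasite spots. Percent inhibition is calculated against DMSO and 2 μM artemisinin controls.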

[7] = tested on: Plasmodium falciparum; assay: Antimalarial activity against chloroquine-resistant Plasmodium falciparum Dd2 assessed as growth inhibition after 72 hrs by DAPI staining; format: functional, organism-based; details: Dd2, 72 h; how it was run: as §1
[8] = Selectivity index, ratio of IC50 for human HEK293 cells to IC50 for chloroquine-resistant Plasmodium falciparum Dd2; format: toxicity, cell-based; details: read-out: Ratio IC50
[9] = tested on: HEK293; assay: Cytotoxicity against human HEK293 cells assessed as growth inhibition after 72 hrs by Alamar blue assay; format: cell-based; details: HEK293, 72 h
How it was run: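 HEK293 adherent cells (3000/well) were incubated with compound for 72 h at 37 °C and 5% CO2. Medium was removed, then 10% Alamar Blue was added for 5−6 h. Fluorescence was read at ex 535/em 590 nm. Inhibition was normalised to DMSO and 10 μM puromycin controls. IC50 came from nonlinear variable-slope regression of % inhibition against log dose.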

[10] = Selectivity index, ratio of IC50 for human HEK293 cells to IC50 for chloroquine-sensitive Plasmodium falciparum 3D7; format: toxicity, cell-based; details: read-out: Ratio IC50
[11] = tested on: Plasmodium falciparum; assay: Antimalarial activity against chloroquine-sensitive Plasmodium falciparum 3D7 ring stage assessed as growth inhibition at 408 nM after 10 hrs by [3H]-hypoxanthine incorporation assay; format: functional, organism-based
How it was run: (§2)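 Synchronous 3D7 rings (~10−16 h post-invasion) or trophozoites (~24−30 h post-invasion), 0.5% parasitemia, 5% hematocrit, exposed 4, 6 or 10 h to compound or 0.04% DMSO vehicle. Cultures are washed, plated in triplicate with 0.5 μCi 3H-hypoxanthine, and incorporation is counted after ~48−72 h. Percent growth is relative to matched vehicle controls, from at least two independent experiments.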

[12] = tested on: Plasmodium falciparum; assay: Antimalarial activity against chloroquine-sensitive Plasmodium falciparum 3D7 trophozoite stage assessed as growth inhibition at 408 nM after 10 hrs by [3H]-hypoxanthine incorporation assay; format: functional, organism-based; how it was run: as §2
[13] = tested on: Plasmodium falciparum; assay: Antimalarial activity against chloroquine-sensitive Plasmodium falciparum 3D7 trophozoite stage assessed as growth inhibition at 204 nM after 10 hrs by [3H]-hypoxanthine incorporation assay; format: functional, organism-based; how it was run: as §2
[14] = tested on: Plasmodium falciparum; assay: Antimalarial activity against chloroquine-sensitive Plasmodium falciparum 3D7 ring stage assessed as growth inhibition at 204 nM after 10 hrs by [3H]-hypoxanthine incorporation assay; format: functional, organism-based; how it was run: as §2

Row | SMILES | IC50 [3] [µM] | IC50 [5] [µM] | IC50 [6] [µM] | IC50 [7] [µM] | selectivity ratio [8] | IC50 [9] [µM] | selectivity ratio [10] | also measured
1 | CCN(CC)CCCC(C)Nc1ccnc2cc(Cl)ccc12 (stereo unspecified) [CHLOROQUINE] |  |  |  |  |  |  |  | ED50 [1]: 1.9 mg/kg/day; Activity [2]: 35%
2 | O=C1C(NC2Cc3cc(Br)c(O)cc3S2)=CC2=NCCc3c[nH]c1c32 (stereo unspecified) [MAKALUVAMINE F] | > 0.17 | 0.08 |  |  |  |  |  | IC90 [4]: 25 µM
3 | O=C1C(NCCc2ccc(O)cc2)=CC2=NCCc3c[nH]c1c32 [MAKALUVAMINE D] | > 0.17 | 0.08 |  |  |  |  |  | 
4 | CN1CCc2c[nH]c3c2C1=CC(=O)C3=O [DAMIRONES B] |  |  | 12.2 | 3.8 | > 32 | > 120 | > 10 | 
5 | Cn1cc2c3c1C(=O)C(N)=CC3=NCC2 [MAKALUVAMINE A] | > 0.17 | 0.08 |  |  |  |  |  | IC90 [4]: 41 µM
6 | Cn1cc2c3c1C(=O)C(N/C=C/c1ccc(O)cc1)=CC3=NCC2 [MAKALUVAMINE E] | > 0.17 | 0.08 |  |  |  |  |  | 
7 | Cn1cc2c3c1C(=O)C(NCCc1ccc(O)cc1)=CC3=NCC2 [MAKALUVAMINE K TFA SALT] |  |  | 0.396 | 0.3 | 4 | 1.1 | 3 | 
8 | Cn1cc2c3c1C(=O)c1[nH]cc(-c4ccc(O)cc4)c1C3=[N+](C)CC2 [TSITSIKAMMAMINE C TRIFLUROACETATE] |  |  | 0.013 | 0.018 | 200 | 3.6 | 276 | growth inhibition (GI) [11]: Active; growth inhibition (GI) [12]: Active; growth inhibition (GI) [13]: Active; growth inhibition (GI) [14]: Active
